For assay [1], the species on record is Rattus norvegicus. The assay is described as follows: Antidiabetic activity in albino rat diabetic model assessed as plasma glucose level measured after 4 hrs (reference value: 291 +/- 6.40 mg/dl). The class given is functional.
The species entered for assay [2] is Rattus norvegicus. The assay is described as follows: Antidiabetic activity in albino rat diabetic model assessed as plasma glucose level measured after 5 hrs (reference value: 275 +/- 3.53 mg/dl). The class given is functional.
The species entered for another assay is Bos taurus. The experiment in a line: Inhibition of calf ALR1 at 0.6 mM. Summed up: (§1)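 ALR1 (aldehyde reductase) partially purified from calf kidney. Values are IC50 ± SEM in µM, or percent inhibition at 0.6 mM. Valproic acid served as positive control to validate the assay.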
For assay [3], the species on record is Rattus norvegicus. The experiment in a line: Antidiabetic activity in albino rat diabetic model assessed as plasma glucose level measured after 3 hrs (reference value: 263 +/- 10.67 mg/dl). The class given is functional.
Assay [4] is filed under the species Rattus norvegicus. The assay is described as follows: Antidiabetic activity in albino rat diabetic model assessed as plasma glucose level measured after 6 hrs (reference value: 285 +/- 8.66 mg/dl). In kind it is functional.
Assay [5] is filed under the species Rattus norvegicus. The assay is described as follows: Antidiabetic activity in albino rat diabetic model assessed as plasma glucose level measured after 7 hrs (reference value: 280 +/- 6.51 mg/dl). In kind it is functional.
The nature of assay [6]: Inhibition of calf ALR2. Set-up: species or system Bos taurus. The essentials:
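Partially purified ALR2 extracted from calf eye. D,L-glyceraldehyde was the substrate with NADPH as cofactor, and sulindac served as reference. IC50 values are given ± SEM from n = 3. Kinetics were also run with inhibitor at 20 µM, varying substrate or NADPH for Km and inhibition type.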

The species named for assay [7] is Rattus norvegicus. The assay is described as follows: Antidiabetic activity in albino rat diabetic model assessed as plasma glucose level measured after 2 hrs (reference value: 251 +/- 2.91 mg/dl). In kind it is functional.
Assay [8] is filed under the species Rattus norvegicus. The assay is described as follows: Antidiabetic activity in albino rat diabetic model assessed as plasma glucose level measured after 1 hr (reference value: 274 +/- 4.73 mg/dl). The class given is functional.
Assay [9] is described as follows: Inhibition of calf ALR1. Set-up: species or system Bos taurus. The essentials: as §1

pIC50: −log10 of the molar value.

Consider `O=C1NC2(CC3CCC2C3)C(=O)N1S(=O)(=O)c1ccc2ccccc2c1` (stereo unspecified), for which the Activity in the assay listed under Rattus norvegicus [1] stood at 471 mg/dL; in the assay listed under Rattus norvegicus [2], 401 mg/dL; in the assay filed under Rattus norvegicus [3], 393 mg/dL; in the assay listed under Rattus norvegicus [4], 414 mg/dL; in the assay listed under Rattus norvegicus [5], 430 mg/dL; in the assay listed under Rattus norvegicus [7], 389 mg/dL. Besides, the Activity in the assay listed under Rattus norvegicus [8] came to 210 mg/dL. Moreover, in the assay filed under Bos taurus, the inhibition (usually the share of the control response that was lost under treatment) was found to be 36.8%. The pIC50 (in general, −log10 of the IC50, conventionally taken in molar units) in [6] is 5.42.

Turning to `CC1=C(CC(=O)O)c2cc(F)ccc2/C1=C\c1ccc([S+](C)[O-])cc1` (stereo unspecified) [SULINDAC], the pIC50 in assay [6] is 6.53.

For the compound `O=C1NC2(CC3CCC2C3)C(=O)N1S(=O)(=O)c1ccc(Cl)cc1` (stereo unspecified), the Activity turned out to be 280 mg/dL in the assay filed under Rattus norvegicus [1]; 215 mg/dL in the assay listed under Rattus norvegicus [2]; 283 mg/dL in the assay filed under Rattus norvegicus [3]; 143 mg/dL in the assay filed under Rattus norvegicus [4]; 128 mg/dL in the assay filed under Rattus norvegicus [5]; 287 mg/dL in the assay filed under Rattus norvegicus [7]. Besides, the Activity in the assay listed under Rattus norvegicus [8] came out at 392 mg/dL. In addition, the pIC50 in [9] is 4.21; in assay [6] it was 5.25.

Turning to `COc1ccc(S(=O)(=O)N2C(=O)NC3(CC4CCC3C4)C2=O)cc1` (stereo unspecified), the Activity in the assay filed under Rattus norvegicus [1] was 570 mg/dL; in the assay listed under Rattus norvegicus [2] it was 565 mg/dL; in the assay listed under Rattus norvegicus [3], 544 mg/dL; in the assay listed under Rattus norvegicus [4] it was 600 mg/dL; in the assay listed under Rattus norvegicus [5], 620 mg/dL; in the assay filed under Rattus norvegicus [7], 353 mg/dL. In addition, the Activity in the assay listed under Rattus norvegicus [8] stood at 413 mg/dL. The pIC50 in assay [9] is 4.40; in assay [6], 5.36.

Regarding `O=C1c2ccccc2C(=O)c2cc(S(=O)(=O)N3C(=O)NC4(CC5CCC4C5)C3=O)ccc21` (stereo unspecified), the Activity worked out at 281 mg/dL in the assay filed under Rattus norvegicus [1]; 187 mg/dL in the assay listed under Rattus norvegicus [2]; 338 mg/dL in the assay listed under Rattus norvegicus [3]; 99 mg/dL in the assay filed under Rattus norvegicus [4]; 86 mg/dL in the assay listed under Rattus norvegicus [5]; 399 mg/dL in the assay filed under Rattus norvegicus [7]. Also, in the assay listed under Rattus norvegicus [8], the Activity was 460 mg/dL. The compound also returned an inhibition in the assay listed under Bos taurus of 41.6%. This compound also had a pIC50 in assay [6] of 5.35.

Consider `COc1ccc(Cl)cc1C(=O)NCCc1ccc(S(=O)(=O)NC(=O)NC2CCCCC2)cc1` [GLYBURIDE], for which the Activity in the assay filed under Rattus norvegicus [1] was found to be 239 mg/dL; in the assay listed under Rattus norvegicus [2], 220 mg/dL; in the assay filed under Rattus norvegicus [3], 250 mg/dL; in the assay filed under Rattus norvegicus [4] it was 170 mg/dL; in the assay listed under Rattus norvegicus [5], 150 mg/dL; in the assay filed under Rattus norvegicus [7] it was 289 mg/dL. The Activity in the assay filed under Rattus norvegicus [8] was found to be 350 mg/dL.

With `Cc1ccc(S(=O)(=O)N2C(=O)NC3(CC4CCC3C4)C2=O)cc1` (stereo unspecified), the Activity in the assay listed under Rattus norvegicus [1] turned out to be 225 mg/dL; in the assay listed under Rattus norvegicus [2] it was 163 mg/dL; in the assay listed under Rattus norvegicus [3] it was 305 mg/dL; in the assay filed under Rattus norvegicus [4], 128 mg/dL; in the assay filed under Rattus norvegicus [5], 114 mg/dL; in the assay filed under Rattus norvegicus [7] it was 421 mg/dL. The Activity in the assay filed under Rattus norvegicus [8] was 506 mg/dL. Besides, the results for the pIC50 in assay [9] and in [6] were 3.93 and 5.74, respectively.

`O=C1NC2(CC3CCC2C3)C(=O)N1S(=O)(=O)c1ccc([N+](=O)[O-])cc1` (stereo unspecified): the Activity in the assay filed under Rattus norvegicus [1] was found to be 421 mg/dL; in the assay listed under Rattus norvegicus [2] it was 349 mg/dL; in the assay filed under Rattus norvegicus [3], 482 mg/dL; in the assay filed under Rattus norvegicus [4], 502 mg/dL; in the assay listed under Rattus norvegicus [5] it was 542 mg/dL; in the assay listed under Rattus norvegicus [7], 429 mg/dL. Also, in the assay listed under Rattus norvegicus [8], the Activity is 399 mg/dL. Moreover, the pIC50 in [9] was 4.35; in [6] it was 4.88.

For `O=C1NC2(CC3CCC2C3)C(=O)N1S(=O)(=O)c1ccc(Br)cc1` (stereo unspecified), the Activity was 353 mg/dL in the assay filed under Rattus norvegicus [1]; 352 mg/dL in the assay listed under Rattus norvegicus [2]; 357 mg/dL in the assay listed under Rattus norvegicus [3]; 337 mg/dL in the assay filed under Rattus norvegicus [4]; 245 mg/dL in the assay listed under Rattus norvegicus [5]; 273 mg/dL in the assay filed under Rattus norvegicus [7]. In addition, the Activity in the assay listed under Rattus norvegicus [8] is 289 mg/dL. The inhibition in the assay filed under Bos taurus is 43.2%. Also, the pIC50 in assay [6] is 4.81.

The values are drawn from ChEMBL document CHEMBL2311260, “Dual action spirobicycloimidazolidine-2,4-diones: antidiabetic agents and inhibitors of aldose reductase-an enzyme involved in diabetic complications” (Bioorg Med Chem Lett, 2013).
